Results from ChEMBL document CHEMBL1133060, “N-(indol-3-ylglyoxylyl)piperidines: high affinity agonists of human GABA-A receptors containing the alpha1 subunit” (Bioorg Med Chem Lett, 2000).

What was measured:
[1] = biological target: T1, GABA-A receptor; alpha-2/beta-3/gamma-2 (Homo sapiens, UniProt P18507+P28472+P47869); assay: Binding affinity evaluated by ability to displace [3H]-Ro-15-1788 from recombinant human Gamma-aminobutyric acid A receptor alpha-2-beta-3-gamma-2 expressed in L(tk-)cells; assay type: cell-based
T1 sequence (P18507 whole entry): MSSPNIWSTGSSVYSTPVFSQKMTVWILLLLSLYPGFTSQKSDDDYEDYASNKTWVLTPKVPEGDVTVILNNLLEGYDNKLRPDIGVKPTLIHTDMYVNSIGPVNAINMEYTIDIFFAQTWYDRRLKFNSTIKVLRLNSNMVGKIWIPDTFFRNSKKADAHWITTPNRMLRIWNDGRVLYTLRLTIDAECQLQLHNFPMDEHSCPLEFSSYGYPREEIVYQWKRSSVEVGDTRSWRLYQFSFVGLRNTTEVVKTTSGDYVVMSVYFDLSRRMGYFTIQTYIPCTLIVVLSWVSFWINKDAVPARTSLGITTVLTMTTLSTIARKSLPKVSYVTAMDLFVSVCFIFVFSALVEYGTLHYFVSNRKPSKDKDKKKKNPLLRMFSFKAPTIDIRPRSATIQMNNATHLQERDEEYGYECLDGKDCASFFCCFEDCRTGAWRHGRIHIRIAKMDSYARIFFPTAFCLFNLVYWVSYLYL
T1 sequence (P28472 whole entry): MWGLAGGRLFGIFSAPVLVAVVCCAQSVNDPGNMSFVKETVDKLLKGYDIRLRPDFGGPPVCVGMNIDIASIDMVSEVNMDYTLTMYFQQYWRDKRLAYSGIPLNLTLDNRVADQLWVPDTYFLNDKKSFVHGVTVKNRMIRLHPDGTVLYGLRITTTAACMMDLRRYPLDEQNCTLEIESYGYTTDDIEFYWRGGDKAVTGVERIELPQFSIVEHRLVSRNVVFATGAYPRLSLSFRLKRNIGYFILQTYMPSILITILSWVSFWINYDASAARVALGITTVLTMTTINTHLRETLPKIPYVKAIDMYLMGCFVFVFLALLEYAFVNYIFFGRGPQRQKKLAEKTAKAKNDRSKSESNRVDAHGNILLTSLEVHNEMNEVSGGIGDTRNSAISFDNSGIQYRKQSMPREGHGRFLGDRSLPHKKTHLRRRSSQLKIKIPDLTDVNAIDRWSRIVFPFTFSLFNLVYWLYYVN
T1 sequence (P47869 whole entry): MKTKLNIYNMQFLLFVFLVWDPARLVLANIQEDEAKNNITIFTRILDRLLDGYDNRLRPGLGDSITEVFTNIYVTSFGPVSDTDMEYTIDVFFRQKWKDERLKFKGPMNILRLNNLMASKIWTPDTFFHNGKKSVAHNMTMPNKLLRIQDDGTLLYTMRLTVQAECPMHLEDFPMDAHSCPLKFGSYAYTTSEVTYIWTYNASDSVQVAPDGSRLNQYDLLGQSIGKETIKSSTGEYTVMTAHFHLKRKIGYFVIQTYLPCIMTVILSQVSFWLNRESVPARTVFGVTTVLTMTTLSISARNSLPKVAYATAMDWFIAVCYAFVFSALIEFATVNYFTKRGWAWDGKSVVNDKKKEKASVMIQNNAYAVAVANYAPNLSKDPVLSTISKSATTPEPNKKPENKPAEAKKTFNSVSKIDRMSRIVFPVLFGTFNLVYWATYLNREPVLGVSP

[2] = biological target: T2, GABA-A receptor; alpha-1/beta-2/gamma-2 (Homo sapiens) (UniProt P14867+P47870+P18507); assay: Ability to affect GABA-induced chloride current in Xenopus oocytes transiently expressing human GABA-A alpha-1-beta-2-gamma-2 receptors using two-electrode voltage-clamp electrophysiology at test concentration of 30 uM; assay type: functional, cell-based; conditions: Oocyte
Summary of the method: (§1)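 The GABA EC20 (concentration giving 20% of maximal GABA current) was determined separately for each oocyte, range 4–30 μM. Compound was then coapplied with GABA at that EC20 to measure modulation of the current. Mean ± SEM, n = 3-5.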

[3] = biological target: T3, GABA-A receptor; alpha-1/beta-2/gamma-2 (Homo sapiens, UniProt P14867+P18507+P47870); assay: Binding affinity evaluated by ability to displace [3H]Ro-151788 from recombinant human Gamma-aminobutyric acid A receptor alpha-1-beta-2-gamma-2 expressed in L(tk-)cells; assay type: cell-based
T3 sequence (P14867 whole entry): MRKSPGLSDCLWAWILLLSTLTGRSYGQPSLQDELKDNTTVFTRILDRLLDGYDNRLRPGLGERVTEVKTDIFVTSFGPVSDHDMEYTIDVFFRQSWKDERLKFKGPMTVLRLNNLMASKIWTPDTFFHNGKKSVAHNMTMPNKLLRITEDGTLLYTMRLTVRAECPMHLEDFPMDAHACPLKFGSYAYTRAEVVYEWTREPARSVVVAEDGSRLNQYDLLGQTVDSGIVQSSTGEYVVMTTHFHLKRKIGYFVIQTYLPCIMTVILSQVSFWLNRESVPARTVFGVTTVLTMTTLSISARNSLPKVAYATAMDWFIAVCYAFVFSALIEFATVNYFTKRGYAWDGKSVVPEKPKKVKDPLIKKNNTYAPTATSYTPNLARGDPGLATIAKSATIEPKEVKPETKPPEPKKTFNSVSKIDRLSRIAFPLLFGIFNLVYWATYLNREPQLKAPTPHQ
T3 sequence (P47870 whole entry): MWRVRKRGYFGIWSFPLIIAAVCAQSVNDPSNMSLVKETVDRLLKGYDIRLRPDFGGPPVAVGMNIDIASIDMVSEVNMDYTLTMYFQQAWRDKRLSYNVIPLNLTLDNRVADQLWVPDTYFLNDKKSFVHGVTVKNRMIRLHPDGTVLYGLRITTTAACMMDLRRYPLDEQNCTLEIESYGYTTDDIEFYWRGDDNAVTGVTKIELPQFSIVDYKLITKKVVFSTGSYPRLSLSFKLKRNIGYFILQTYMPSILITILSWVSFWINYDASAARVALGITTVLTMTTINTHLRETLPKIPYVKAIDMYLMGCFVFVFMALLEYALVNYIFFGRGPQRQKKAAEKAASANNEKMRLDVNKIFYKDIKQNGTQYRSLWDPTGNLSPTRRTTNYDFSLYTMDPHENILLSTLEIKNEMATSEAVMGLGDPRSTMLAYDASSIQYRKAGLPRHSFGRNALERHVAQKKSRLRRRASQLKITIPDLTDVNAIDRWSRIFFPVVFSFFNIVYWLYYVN
T3 sequence (P18507 whole entry): T1 sequence (P18507 whole entry)

[4] = biological target: T4, GABA-A receptor; alpha-3/beta-3/gamma-2 (Homo sapiens, UniProt P18507+P28472+P34903); assay: Binding affinity evaluated by ability to displace [3H]Ro-151788 from recombinant human Gamma-aminobutyric acid A receptor alpha-3-beta-3-gamma-2 expressed in L(tk-)cells; assay type: cell-based
T4 sequence (P18507 whole entry): T1 sequence (P18507 whole entry)
T4 sequence (P28472 whole entry): T1 sequence (P28472 whole entry)
T4 sequence (P34903 whole entry): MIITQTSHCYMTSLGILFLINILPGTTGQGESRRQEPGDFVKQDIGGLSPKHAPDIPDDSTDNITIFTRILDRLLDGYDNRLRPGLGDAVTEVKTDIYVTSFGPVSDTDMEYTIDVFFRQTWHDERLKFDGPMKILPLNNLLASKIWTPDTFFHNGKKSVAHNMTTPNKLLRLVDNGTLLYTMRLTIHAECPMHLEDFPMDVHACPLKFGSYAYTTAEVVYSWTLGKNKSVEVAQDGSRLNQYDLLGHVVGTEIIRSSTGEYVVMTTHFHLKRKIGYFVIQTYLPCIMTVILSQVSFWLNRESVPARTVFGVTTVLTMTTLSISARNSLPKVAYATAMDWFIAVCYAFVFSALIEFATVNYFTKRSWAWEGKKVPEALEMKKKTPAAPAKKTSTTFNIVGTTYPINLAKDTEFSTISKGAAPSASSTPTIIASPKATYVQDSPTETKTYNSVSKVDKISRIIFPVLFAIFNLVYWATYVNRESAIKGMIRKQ

[5] = biological target: T2, GABA-A receptor; alpha-1/beta-2/gamma-2 (Homo sapiens); assay: Ability to affect GABA-induced chloride current in Xenopus oocytes transiently expressing human GABA-A alpha-1-beta-2-gamma-2 receptors using two-electrode voltage-clamp electrophysiology at test concentration of 3 uM; assay type: functional, cell-based; conditions: Oocyte; summary of the method: as §1

| Structure (SMILES) | Ki [1] [nM] | Efficacy [2] [%] | Ki [3] [nM] | Ki [4] [nM] | Efficacy [5] [%] |
| --- | --- | --- | --- | --- | --- |
| CCOC(=O)CC1CCCN1C(=O)C(=O)c1c[nH]c2ccccc12 (centres undefined) | 430 | 28 | 890 | 570 | – |
| O=C(C(=O)N1CCc2ccccc2C1)c1c[nH]c2ccccc12 | 680 | – | 380 | 720 | – |
| CCOC(=O)[C@@H]1C[C@@H](C(=O)OCC)CN(C(=O)C(=O)c2c[nH]c3ccccc23)C1 | 200 | – | 400 | 250 | – |
| CCOC(=O)[C@@H]1C[C@H](C(=O)OCC)CN(C(=O)C(=O)c2c[nH]c3ccccc23)C1 | 22 | – | 14 | 23 | – |
| O=C(C(=O)N1Cc2ccccc2C1)c1c[nH]c2ccccc12 | 1300 | – | 200 | 19000 | 64 |
| O=C(C(=O)N1CCCC1Cc1ccccc1)c1c[nH]c2ccccc12 (centres undefined) | 830 | – | 440 | 960 | – |
| CCOC(=O)CC1CCCN1C(=O)C(=O)c1c[nH]c2c(C)cccc12 (centres undefined) | 440 | – | 510 | 500 | – |
| O=C(C(=O)N1CCCC(C(=O)OCc2ccccc2)C1)c1c[nH]c2ccccc12 (centres undefined) | 180 | – | 77 | 91 | – |
| CCOC(=O)CC1CCCN1C(=O)C(=O)c1c[nH]c2c(OC)cccc12 (centres undefined) | 270 | – | 460 | 320 | – |
| CN(Cc1ccccc1)C(=O)[C@@H]1CCCN(C(=O)C(=O)c2c[nH]c3ccccc23)C1 | 19 | – | 7.3 | 50 | – |
| CN(Cc1ccccc1)C(=O)C1CCCN(C(=O)C(=O)c2c[nH]c3ccccc23)C1 (centres undefined) | 40 | – | 14 | 96 | – |
| O=C(C(=O)N1CCCC(C(=O)NCc2ccccc2)C1)c1c[nH]c2ccccc12 (centres undefined) | 970 | – | 300 | 1500 | – |
| CN(Cc1ccccc1)C(=O)[C@H]1CCCN(C(=O)C(=O)c2c[nH]c3ccccc23)C1 | 250 | – | 140 | 670 | – |
| CCOC(=O)C1CCCN(C(=O)C(=O)c2c[nH]c3ccccc23)C1 (centres undefined) | 390 | – | 880 | 990 | – |
